Tests used:
[1] = Cytotoxicity against MDCK2 cells dosed with micelles after 1 hr; set-up: species or system Canis lupus familiaris; conditions: dog, mdck-ii
Outline: (§1)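 MDCKII cells (wild type or stably expressing hNPC1L1, G418-maintained) seeded at 2 × 10^5 cells/mL 24 h ahead in DMEM/10% FCS. Cells exposed for 1 h, then viability read by MTT assay.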

[2] = Cytotoxicity against MDCK2 cells expressing human NPC1L1 dosed with micelles after 1 hr; set-up: species or system Canis lupus familiaris; conditions: dog, mdck-ii; outline: as §1
[3] = target: T1, NPC1-like intracellular cholesterol transporter 1 (Homo sapiens) (UniProt Q9UHC9); test: Inhibition of human NPC1L1 transfected in MDCK2 cells assessed as [3H]cholesterol uptake at 60 uM after 1 hr by liquid scintillation counting analysis; type: cell-based; conditions: MDCK-II
T1 sequence (whole entry): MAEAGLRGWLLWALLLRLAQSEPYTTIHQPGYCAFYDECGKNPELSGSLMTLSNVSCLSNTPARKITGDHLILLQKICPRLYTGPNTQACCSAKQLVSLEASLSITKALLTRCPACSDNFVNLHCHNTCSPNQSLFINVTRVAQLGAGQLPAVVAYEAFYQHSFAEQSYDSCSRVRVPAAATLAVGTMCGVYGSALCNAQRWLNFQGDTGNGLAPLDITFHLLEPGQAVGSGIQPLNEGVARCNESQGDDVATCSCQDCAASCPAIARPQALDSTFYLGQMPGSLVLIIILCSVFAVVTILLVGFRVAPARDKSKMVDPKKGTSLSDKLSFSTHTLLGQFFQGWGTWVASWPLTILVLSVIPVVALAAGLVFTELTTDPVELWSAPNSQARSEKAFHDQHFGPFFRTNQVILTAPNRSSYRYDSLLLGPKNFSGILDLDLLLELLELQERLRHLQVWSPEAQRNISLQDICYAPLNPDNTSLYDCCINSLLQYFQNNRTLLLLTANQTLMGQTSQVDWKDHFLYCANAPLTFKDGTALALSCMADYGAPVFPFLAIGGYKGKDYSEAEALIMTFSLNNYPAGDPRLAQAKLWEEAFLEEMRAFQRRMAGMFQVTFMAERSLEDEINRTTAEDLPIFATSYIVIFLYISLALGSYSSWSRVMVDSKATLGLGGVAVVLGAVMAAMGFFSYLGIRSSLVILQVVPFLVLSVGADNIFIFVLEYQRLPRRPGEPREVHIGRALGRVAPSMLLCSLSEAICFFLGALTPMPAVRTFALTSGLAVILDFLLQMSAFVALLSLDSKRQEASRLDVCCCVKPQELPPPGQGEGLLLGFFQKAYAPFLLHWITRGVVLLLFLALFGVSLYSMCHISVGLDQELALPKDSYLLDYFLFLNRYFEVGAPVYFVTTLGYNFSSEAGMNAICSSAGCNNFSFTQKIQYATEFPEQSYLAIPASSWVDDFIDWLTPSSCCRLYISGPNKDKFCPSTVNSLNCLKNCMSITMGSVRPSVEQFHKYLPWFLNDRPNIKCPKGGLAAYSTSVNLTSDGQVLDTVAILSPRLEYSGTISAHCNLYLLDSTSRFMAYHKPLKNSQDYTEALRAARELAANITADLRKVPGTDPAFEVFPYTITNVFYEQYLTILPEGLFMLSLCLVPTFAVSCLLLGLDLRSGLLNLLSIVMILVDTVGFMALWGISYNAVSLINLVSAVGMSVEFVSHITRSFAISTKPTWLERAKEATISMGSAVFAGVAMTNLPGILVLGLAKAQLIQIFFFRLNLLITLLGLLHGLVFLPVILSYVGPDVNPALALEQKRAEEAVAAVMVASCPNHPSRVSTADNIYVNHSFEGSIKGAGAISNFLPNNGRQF
Outline: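 hNPC1L1/MDCKII cells were seeded in DMEM with 5% LPDS 24 h before treatment, then PBS-washed. Cells were exposed for 1 h to micellar medium carrying [3H]cholesterol (0.18 μCi/mL) plus compound (0–200 μM). They were washed with ice-cold 0.2% fatty acid-free BSA and lysed, and lysate counted by scintillation. Counts were normalised to protein (CPM/mg) and expressed as % inhibition versus untreated cells. Duplicates, three independent experiments.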

Row | inhibition [3] [%] | Compound | Activity [1] | Activity [2]
1 | – | O=C(Cc1ccccc1)N[C@H]1C(=O)N(c2ccc(F)cc2)[C@@H]1c1ccc(O)cc1 | Non-toxic | Non-toxic
2 | 40 | O=C1[C@H](CC[C@H](O)c2ccc(F)cc2)[C@@H](c2ccc(O)cc2)N1c1ccc(F)cc1 [EZETIMIBE] | Non-toxic | Non-toxic
3 | 60 | O=C(N[C@H]1C(=O)N(c2ccc(F)cc2)[C@@H]1c1ccc(O)cc1)c1ccccc1 | Non-toxic | Non-toxic
4 | – | O=C(/C=C/c1ccccc1)N[C@H]1C(=O)N(c2ccc(F)cc2)[C@@H]1c1ccc(O)cc1 | Non-toxic | Non-toxic
5 | – | O=C(/C=C/c1ccc(F)cc1)N[C@H]1C(=O)N(c2ccc(F)cc2)[C@@H]1c1ccc(O)cc1 | Non-toxic | Non-toxic
6 | 60 | O=C(N[C@H]1C(=O)N(c2ccc(F)cc2)[C@@H]1c1ccc(O)cc1)c1ccc(F)cc1 | Non-toxic | Non-toxic
7 | – | O=C(Cc1ccc(F)cc1)N[C@H]1C(=O)N(c2ccc(F)cc2)[C@@H]1c1ccc(O)cc1 | Non-toxic | Non-toxic

Reference: ChEMBL document CHEMBL3400023, “Synthesis and evaluation of novel amide amino-β-lactam derivatives as cholesterol absorption inhibitors” (Bioorg Med Chem, 2015)
